Reference: ChEMBL document CHEMBL1141116, “Synthesis and structure-activity relationship of the first nonpeptidergic inverse agonists for the human cytomegalovirus encoded chemokine receptor US28” (J Med Chem, 2005)

Key:
[1] = molecular target: T1, G-protein coupled receptor homolog US28 (Human cytomegalovirus (strain AD169) (HHV-5) (Human herpesvirus 5), UniProt P69332); assay: Inhibitory concentration against chemokine receptor US28 expressed in COS-7 cells using [125I]-CCL5; assay type: cell-based, Human betaherpesvirus 5
T1 sequence (P69332 whole entry): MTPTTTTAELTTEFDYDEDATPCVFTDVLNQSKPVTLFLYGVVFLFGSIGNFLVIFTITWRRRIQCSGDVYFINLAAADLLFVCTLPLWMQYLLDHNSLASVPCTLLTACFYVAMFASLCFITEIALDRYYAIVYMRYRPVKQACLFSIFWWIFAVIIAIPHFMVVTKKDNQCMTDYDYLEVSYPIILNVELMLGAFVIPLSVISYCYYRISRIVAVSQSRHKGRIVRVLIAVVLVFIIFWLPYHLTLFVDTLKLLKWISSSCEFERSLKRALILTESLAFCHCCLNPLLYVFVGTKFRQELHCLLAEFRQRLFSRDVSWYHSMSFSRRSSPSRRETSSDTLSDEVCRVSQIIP
In short: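 Whole US28-transfected COS-7 cells, 48 h post-transfection, incubated 3 h at 4 °C with 0.3 nM [125I]CCL5 in 50 mM Hepes pH 7.4, 1 mM CaCl2, 5 mM MgCl2, 0.5% BSA ± varying compound concentrations. Four washes at 4 °C with buffer plus 0.5 M NaCl; nonspecific binding with 0.1 μM unlabeled CCL5. IC50 as mean, interval from ≥3 experiments unless noted.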

[2] = molecular target: T1, G-protein coupled receptor homolog US28; assay: Effective concentration against US28-mediated inositol phosphate production in COS-7 cells; assay type: functional, cell-based
In short: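 COS-7 cells transiently transfected (DEAE-dextran, 2 μg DNA per million cells, pcDEF3-US28); 24 h post-transfection labeled overnight with 2 μCi/ml myo-[2-3H]inositol in inositol-free medium. After 10 min wash, 2 h incubation in DMEM with 25 mM HEPES pH 7.4 and 20 mM LiCl ± varying compound concentrations; stopped with cold 10 mM formic acid, [3H]inositol phosphates isolated by anion exchange, scintillation counted. EC50 as mean, interval from ≥3 experiments.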

Row | Structure (SMILES) | IC50 [1] | EC50 [2]
1 | OC1(c2ccc(Cl)cc2)CCN(CCCCc2ccccc2)CC1 | 14.8 µM | –
2 | COc1ccc(C2(O)CCN(CCCC(C#N)(c3ccccc3)c3ccccc3)CC2)cc1 | 72.4 µM | 28.8 µM
3 | N#CC(CCCN1CCC(O)(c2ccccc2)CC1)(c1ccccc1)c1ccccc1 | 35.5 µM | 28.2 µM
4 | N#CC(CCCN1CCN(c2ccc(Cl)cc2)CC1)(c1ccccc1)c1ccccc1 | > 100 µM | > 100 µM
5 | OC1(c2ccc(Cl)cc2)CCN(CCCOc2ccccc2)CC1 | 61.7 µM | –
6 | Cc1ccc(C2(O)CCN(CCCC(C#N)(c3ccccc3)c3ccccc3)CC2)cc1 | 60.3 µM | –
7 | N#CC(CCCN1CCC(O)(c2ccc(Br)cc2)CC1)(c1ccccc1)c1ccccc1 | 19.5 µM | –
8 | N#CC(CCCN1CCC(O)CC1)(c1ccccc1)c1ccccc1 | > 100 µM | > 100 µM
9 | COc1ccc(C(CCCN2CCC(O)(c3ccc(Cl)cc3)CC2)c2ccccc2)cc1 (configuration not stated) | 15.5 µM | –
10 | CCOC(=O)C1CCN(CCCC(C#N)(c2ccccc2)c2ccccc2)CC1 | 34.7 µM | > 100 µM
11 | N#CC(CCCN1CCC(O)(c2ccc(Cl)c(Cl)c2)CC1)(c1ccccc1)c1ccccc1 | 38 µM | –
12 | OC1(c2ccc(Cl)cc2)CCN(CCCC(c2ccccc2)c2ccc(Cl)c(Cl)c2)CC1 (configuration not stated) | 15.8 µM | –
13 | N#CC(CCCN1CCC(C(=O)O)CC1)(c1ccccc1)c1ccccc1 | > 100 µM | > 100 µM
14 | N#CC1(c2ccccc2)CCN(CCCC(C#N)(c2ccccc2)c2ccccc2)CC1 | > 100 µM | > 100 µM
15 | N#CC(CCCN1CCC(c2ccc(Cl)cc2)CC1)(c1ccccc1)c1ccccc1 | – | 13.8 µM
16 | Cc1ccccc1C(CCCN1CCC(O)(c2ccc(Cl)cc2)CC1)c1ccccc1 (configuration not stated) | 5.5 µM | 9.8 µM
17 | OC1(c2ccc(Cl)cc2)CCN(CCCC(c2ccccc2)c2ccc(Cl)cc2)CC1 (configuration not stated) | 17 µM | –

Row | Structure (SMILES) | IC50 [1] | EC50 [2]
18 | N#CC(CCCN1CCC(O)(Cc2ccccc2)CC1)(c1ccccc1)c1ccccc1 | 63.1 µM | –
19 | OC1(c2ccc(Cl)cc2)CCN(CCCC(c2ccccc2)c2ccccc2)CC1 | 6.5 µM | 4.2 µM
20 | N#CC(CCCN1CCC(C(N)=O)CC1)(c1ccccc1)c1ccccc1 | > 100 µM | > 100 µM
21 | OC1(c2ccc(Cl)cc2)CCN(CCCC(c2ccc(Cl)cc2)c2ccc(-c3ccccc3)cc2)CC1 (configuration not stated) | > 100 µM | > 100 µM
22 | N#CC(CCCN1CCC(=C(c2ccccc2)c2ccccc2)CC1)(c1ccccc1)c1ccccc1 | > 100 µM | > 100 µM
23 | O=C(CCCN1CCC(O)(c2ccc(Cl)cc2)CC1)c1ccccc1 | > 100 µM | –
24 | C[N+]1(CCCC(C#N)(c2ccccc2)c2ccccc2)CCC(O)(c2ccc(Cl)cc2)CC1 (configuration not stated) | > 100 µM | > 100 µM
25 | Cc1ccc(C(CCCN2CCC(O)(c3ccc(Cl)cc3)CC2)c2ccccc2)cc1 (configuration not stated) | 30.9 µM | 11.5 µM
26 | N#CC(CCCN1CC=C(c2ccc(Cl)cc2)CC1)(c1ccccc1)c1ccccc1 | > 100 µM | > 100 µM
27 | N#CC(CCCN1CCC(O)(c2ccc(Cl)c(C(F)(F)F)c2)CC1)(c1ccccc1)c1ccccc1 | 45.7 µM | –
28 | OC(CCCN1CCC(O)(c2ccc(Cl)cc2)CC1)c1ccccc1 (configuration not stated) | > 100 µM | > 100 µM
29 | CC1(O)CCN(CCCC(C#N)(c2ccccc2)c2ccccc2)CC1 | > 100 µM | > 100 µM
30 | OC1(c2ccc(Cl)cc2)CCN(CCCC(c2ccc(Cl)cc2)c2ccc(Cl)cc2)CC1 | 17.4 µM | –
31 | Cc1cccc(C(CCCN2CCC(O)(c3ccc(Cl)cc3)CC2)c2ccccc2)c1 (configuration not stated) | 11.5 µM | –
32 | CCCCC1(O)CCN(CCCC(C#N)(c2ccccc2)c2ccccc2)CC1 | > 100 µM | > 100 µM
33 | N#CC(CCCN1CCC(O)(c2ccc(Cl)cc2)CC1)(c1ccccc1)c1ccccc1 [BERLEX COMPOUND] | 9.3 µM | 3.2 µM
